An excerpt weighted towards active compounds, which were near 2.4% of everything screened.
SUMO1 PPI mod = modulators of SUMO1 protein-protein interactions, primary screen, biochemical, uHTS; Small ubiquitin-related modifier 1 (Homo sapiens), P63165; AID 602429, 2012; 360,000 tested, 0.33% active; SUMO1 binding to a labelled peptide, TR-FRET, 1 h; inhibition, % at 20 µM; in the data active = inhibition above about 37%
Target sequence (P63165 whole entry, looked up): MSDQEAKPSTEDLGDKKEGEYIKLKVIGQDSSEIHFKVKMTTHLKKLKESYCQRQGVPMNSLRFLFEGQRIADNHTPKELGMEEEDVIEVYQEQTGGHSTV
Scp1 inh = Scp-1 phosphatase inhibitors, primary screen, biochemical, colorimetric, uHTS; Carboxy-terminal domain RNA polymerase II polypeptide A small phosphatase 1 (Homo …; Recombinant Scp1, phosphopeptide, malachite green phosphate absorbance; inhibition, % at 20 µM; 340,000 tested, 0.88% active;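 active = inhibition above about 50% at 20 µM, limit read from the data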
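System: truncated SCP-1 phosphatase (76-261aa); medium: Tris acetate buffer pH 5.5 with MgCl2 and Tween-20; incubation: 45 min room-temperature reaction, 5 min colour, 30 min stabiliser; compound: single 20 µM dose, 1% DMSO; reagent: Phosphorylated 17-residue peptide substrate; read-out: % inhibition at 20 µM; technique: colorimetric free-phosphate detection, absorbance 630 nm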
LMPTP block = LMPTP phosphatase inhibitors, primary screen, biochemical, fluorescence intensity, uHTS. recombinant LMPTP-A, OMFP fluorogenic substrate. inhibition, % at 20 µM. 360,000 tested, 0.22% active;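 active = compounds that cut the enzyme signal by at least half of the control window in the single-dose screen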
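Test system: LMPTP-A phosphatase enzyme; input: 0.625 nM LMPTP-A final; reagent: OMFP substrate, 400 µM final; compound dosing: 20 µM single dose, 3% DMSO; incubation: 50 min dark incubation at room temperature; measured by: endpoint fluorescence intensity from OMFP dephosphorylation; measure: % inhibition relative to no-enzyme and uninhibited control wells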
STEP block = STEP phosphatase inhibitors, primary screen, biochemical, fluorescence intensity, uHTS; Tyrosine-protein phosphatase non-receptor type 5 (Homo sapiens), P54829; recombinant STEP, OMFP fluorogenic substrate; inhibition, % at 20 µM; 360,000 tested, 0.25% active; AID 588621, 2011;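 active = inhibition at 20 µM, scaled per plate between control wells, above about 37%, limit read from the data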
Target sequence (P54829 whole entry, looked up): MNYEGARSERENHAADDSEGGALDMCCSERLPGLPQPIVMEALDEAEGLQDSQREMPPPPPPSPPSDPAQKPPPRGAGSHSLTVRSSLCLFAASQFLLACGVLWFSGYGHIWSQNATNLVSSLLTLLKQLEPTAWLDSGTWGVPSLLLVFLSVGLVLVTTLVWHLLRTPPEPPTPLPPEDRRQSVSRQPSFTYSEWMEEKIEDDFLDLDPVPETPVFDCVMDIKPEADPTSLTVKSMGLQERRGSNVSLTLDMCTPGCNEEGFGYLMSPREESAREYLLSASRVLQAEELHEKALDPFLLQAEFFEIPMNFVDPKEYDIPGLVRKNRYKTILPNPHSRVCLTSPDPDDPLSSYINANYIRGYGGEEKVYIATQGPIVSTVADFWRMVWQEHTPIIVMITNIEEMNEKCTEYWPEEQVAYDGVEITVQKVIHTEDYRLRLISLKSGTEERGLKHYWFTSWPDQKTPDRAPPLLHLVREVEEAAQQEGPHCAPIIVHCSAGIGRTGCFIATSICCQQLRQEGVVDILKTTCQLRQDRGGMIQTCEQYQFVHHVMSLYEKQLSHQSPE
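material = STEP tyrosine phosphatase | reagent = fluorogenic phosphatase substrate OMFP at 25 µM final | doses = single compound dose of 20 µM, 1% DMSO final | schedule = 20 min reaction, room temperature, in the dark | measured by = fluorescence, 480/540 nm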
NadD inh = inhibitors of S. aureus NadD, primary screen, biochemical, colorimetric, uHTS; Nicotinate-nucleotide adenylyltransferase NadD (Staphylococcus aureus N315); purified NadD enzyme, colorimetric absorbance read-out; inhibition, % at 20 µM; 360,000 tested, 0.78% active; in the data active = inhibition above about 26%
DNMT1 block = human DNMT1 methyltransferase inhibitors, primary screen, biochemical, molecular beacon, fluorescence, HinP1I cleavage, uHTS; DNA (cytosine-5)-methyltransferase 1 (Homo sapiens), P26358; inhibition (reported as % activation of signal), % at 10 µM; AID 588458, 2011; 360,000 tested, 0.83% active; in the data active = inhibition above about 50%
Scp1 confirm = Scp-1 phosphatase inhibitors, retest, confirmation, biochemical, colorimetric, single concentration; shares compounds with Scp1 inh; recombinant SCP-1 catalytic domain, phosphate release, malachite green absorbance; inhibition, % at 20 µM; 2,500 tested, 61% active; AID 540281, 2011
Scp-1 MG ctr = colorimetric readout interference by compounds, confirmation, artefact control for Scp-1 inhibitor project, biochemical, single concentration. shares compounds with Scp1 inh. Colorimetric interference counterscreen, malachite green absorbance 630 nm. apparent inhibition (interference), % at 20 µM. 2,500 tested, under 10 active. AID 540313, 2011;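 also: compounds added after enzyme reaction finished so only phosphate colour detection is probed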
Scp-1 Tm shift = Scp-1 binding by thermal shift, confirmation, orthogonal assay for Scp-1 inhibitor project, biophysical, differential scanning fluorimetry | shares compounds with Scp1 inh | Recombinant SCP1, Sypro Orange thermal shift Tm | thermal shift relative to vanadate control, % at 40 µM | 1,500 tested, 25% active;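 active = substances whose mean melting-temperature shift, as a percentage of the reference inhibitor's shift, reaches about 5.3%, limit read from the data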
A number is an active result.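 The calls were made as follows, unless noted: active = inhibition of at least 30% at 20 µM; inactive = the rest.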

For Cc1cc(N=NC(=O)c2ccccc2O)c2ccccc2c1O the results were SUMO1 PPI mod inactive, Scp1 inh 95, LMPTP block inactive, STEP block 97, NadD inh inactive, DNMT1 block inactive, Scp1 confirm 79, Scp-1 MG ctr inactive and Scp-1 Tm shift 12.
`N=c1c(C(=O)NCc2ccco2)cc2c(=O)n3ccccc3nc2n1CC1CCCO1` (centres undefined) gave SUMO1 PPI mod inactive, Scp1 inh inactive, LMPTP block inactive, STEP block inactive, NadD inh inactive and DNMT1 block inactive.
For Cc1ccn2cc(CCNC(=O)C3CC=CCC3C(=O)O)nc2c1 (centres undefined) the results were SUMO1 PPI mod inactive, Scp1 inh 55, LMPTP block inactive, STEP block inactive, NadD inh inactive, DNMT1 block inactive, Scp1 confirm inactive and Scp-1 MG ctr inactive.
For COc1ccc(S(=O)(=O)Nc2cccc(-n3cnnn3)c2)cc1OC the results were SUMO1 PPI mod inactive, Scp1 inh inactive, LMPTP block inactive, STEP block inactive, NadD inh inactive and DNMT1 block inactive.
Screening Cc1cc(C)cc(OCC(=O)Nc2ccc(F)cc2)c1 returned SUMO1 PPI mod inactive, Scp1 inh inactive, LMPTP block inactive, STEP block inactive, NadD inh inactive and DNMT1 block inactive.
Screening COc1ccc(C(=O)O/N=C2\C(=O)N(C)c3ccccc32)cc1 returned SUMO1 PPI mod inactive, Scp1 inh 52, LMPTP block inactive, STEP block inactive, NadD inh inactive, DNMT1 block inactive, Scp1 confirm inactive and Scp-1 MG ctr inactive.
Screening CCc1sc(N(C(=O)Cc2ccccc2)c2ccccc2F)nc1-c1ccc(C)cc1 returned SUMO1 PPI mod inactive, Scp1 inh inactive, LMPTP block inactive, STEP block inactive, NadD inh inactive and DNMT1 block inactive.
Screening CC(C)(C)S(=O)N1Cc2cc(C(=O)O)nc(-c3cccc(-c4cc5ccccc5o4)c3)c2[C@H]1CCO (some centres undefined) returned SUMO1 PPI mod inactive, LMPTP block inactive, STEP block inactive, NadD inh inactive and DNMT1 block inactive.
For CCCc1cc(=O)[nH]c(SCC(=O)Nc2ccc(Br)cc2)n1 the results were SUMO1 PPI mod inactive, Scp1 inh inactive, LMPTP block inactive, STEP block inactive, NadD inh inactive and DNMT1 block inactive.
For CC1(C(O)(C#CC[N+]2(C)CCCCC2)c2ccccc2)CCCC1 (centres undefined) the results were SUMO1 PPI mod inactive, Scp1 inh 98, LMPTP block inactive, STEP block inactive, NadD inh inactive, DNMT1 block inactive, Scp1 confirm 94, Scp-1 MG ctr inactive and Scp-1 Tm shift inactive.
`C[C@@H]1CC[C@]2(C(=O)O)CC[C@]3(C)C(=CCC4[C@]56CC[C@@](O)(OC5)C(C)(C)C6CC[C@]43C)C2[C@H]1C` (some centres undefined) gave SUMO1 PPI mod inactive, Scp1 inh inactive, LMPTP block inactive, STEP block inactive, NadD inh inactive and DNMT1 block inactive.
`O=C(C1CCN(S(=O)(=O)c2ccccc2)CC1)N1CCN(c2ccccc2)CC1` gave SUMO1 PPI mod inactive, Scp1 inh inactive, LMPTP block inactive, STEP block inactive, NadD inh inactive and DNMT1 block inactive.
`CC(=O)OC1C2CCC1C([N+]1(C)CCCCC1)CC2` (centres undefined) gave SUMO1 PPI mod inactive, Scp1 inh 94, LMPTP block inactive, STEP block inactive, NadD inh inactive, DNMT1 block inactive, Scp1 confirm 95, Scp-1 MG ctr inactive and Scp-1 Tm shift inactive.
`Cc1cc(=O)c(C(=O)Nc2cccc(N3CCCC3=O)c2)nn1-c1ccccc1Cl` gave SUMO1 PPI mod inactive, Scp1 inh inactive, LMPTP block inactive, STEP block inactive, NadD inh inactive and DNMT1 block inactive.
Cc1ccc(C(C)NC(=O)c2ccc3c(c2)OCCO3)cc1C (centres undefined) was read as SUMO1 PPI mod inactive, Scp1 inh inactive, LMPTP block inactive, STEP block inactive, NadD inh inactive and DNMT1 block inactive.
`O=C(Nc1ccc(-c2ccccc2)cc1)c1ccco1` gave SUMO1 PPI mod inactive, Scp1 inh 59, LMPTP block inactive, STEP block inactive, NadD inh inactive, DNMT1 block inactive, Scp1 confirm inactive and Scp-1 MG ctr inactive.
For O=C(Nc1nccs1)NC(C(F)(F)F)C(F)(F)F the results were SUMO1 PPI mod inactive, Scp1 inh inactive, LMPTP block inactive, STEP block inactive, NadD inh inactive and DNMT1 block inactive.
Cc1ccc(Cl)cc1N1CCN(C(=O)Cn2ccc3ccccc3c2=O)CC1 was read as SUMO1 PPI mod inactive, Scp1 inh inactive, LMPTP block inactive, STEP block inactive, NadD inh inactive and DNMT1 block inactive.
For Fc1ccc2cnc(-c3ccccc3)c(-c3cc(C(F)(F)F)cc(C(F)(F)F)c3)c2c1 the results were SUMO1 PPI mod inactive, Scp1 inh 58, LMPTP block inactive, STEP block inactive, NadD inh inactive, DNMT1 block inactive, Scp1 confirm inactive and Scp-1 MG ctr inactive.
`C/C(=N/NC(=O)c1ccc(O)cc1)c1cccc([N+](=O)[O-])c1` gave SUMO1 PPI mod inactive, Scp1 inh inactive, LMPTP block inactive, STEP block inactive, NadD inh inactive and DNMT1 block inactive.
`Cc1ccc(C(=O)O)cc1-c1ccc(/C=C2\SC(=O)N(CC(=O)Nc3ccccc3)C2=O)o1` gave SUMO1 PPI mod inactive, Scp1 inh 73, LMPTP block inactive, STEP block inactive, NadD inh 34, DNMT1 block 67, Scp1 confirm 84, Scp-1 MG ctr inactive and Scp-1 Tm shift 10.

Compound activity as filed in PubChem BioAssay.
